Test results taken from ChEMBL document CHEMBL1125769 (J Med Chem, 1991).
“And” between values parts separate entries of the source, which are not always exact repeats. Equal entries are not always repeated. Square brackets hold non-standard residues; d marks the D form. Peptide text beside a SMILES is read from it. Sar = CNCC(=O)O

What was measured:
Oryctolagus cuniculus = organism: Oryctolagus cuniculus; test: In vitro agonist activity expressed as percent activity relative to ANG II was measured in rabbit aorta strip assay; type: functional
[1] = biological target: T1, Angiotensin II receptor (Rattus norvegicus) (UniProt P29089+P25095+P35351); test: In vitro agonist activity relative to angiotensin II measured in rabbit aorta strip assay.; type: functional, tissue-based
[2] = biological target: T1, Angiotensin II receptor (Rattus norvegicus); test: In vivo agonist activity expressed as percent activity relative to angiotensin II in rat blood pressure assay.; type: functional, organism-based
Procedure, shortened: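 Rat blood pressure (pressor) assay in vivo, after Regoli et al.; ANG II-like activity given as percent activity relative to ANG II; n = 5.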

Rattus norvegicus [3] = test: In vivo antagonist activity (ANG II like) expressed as blood pressure increase […] produced by […] iv injection of compound in rats; type: functional
Procedure, shortened: (§1)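 Rat blood pressure assay after Regoli et al.; residual ANG II-like activity read as mmHg rise in blood pressure following a one microgram intravenous bolus of compound; n = 5.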

Rattus norvegicus [4] = test: in vivo antagonist activity (ANG II like) is expressed by blood pressure increase (mHg) produced by […] iv injection of compound in rats; type: functional; procedure, shortened: as §1
Rattus norvegicus [5] = organism: Rattus norvegicus; test: In vitro antagonist activity expressed as pA2 was measured in rat uterus
Angiotensin II receptor = biological target: T2, Angiotensin II receptor (Rattus norvegicus, UniProt P29089+P25095+P35351); test: In vitro antagonist activity (ANG II like) expressed as percent activity relative to ANG II in rabbit aorta strip assay.; type: functional, tissue-based
T2 sequence (P29089 whole entry): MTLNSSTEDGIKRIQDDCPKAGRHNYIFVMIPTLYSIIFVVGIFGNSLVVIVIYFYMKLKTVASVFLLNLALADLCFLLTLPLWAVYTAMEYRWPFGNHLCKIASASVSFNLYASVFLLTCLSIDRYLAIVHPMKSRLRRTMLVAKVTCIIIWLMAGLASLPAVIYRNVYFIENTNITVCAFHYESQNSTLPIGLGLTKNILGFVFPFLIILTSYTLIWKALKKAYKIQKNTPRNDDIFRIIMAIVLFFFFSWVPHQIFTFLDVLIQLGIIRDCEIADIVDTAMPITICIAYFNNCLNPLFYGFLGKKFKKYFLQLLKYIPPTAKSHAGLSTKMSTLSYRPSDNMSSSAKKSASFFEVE
T2 sequence (P25095 whole entry): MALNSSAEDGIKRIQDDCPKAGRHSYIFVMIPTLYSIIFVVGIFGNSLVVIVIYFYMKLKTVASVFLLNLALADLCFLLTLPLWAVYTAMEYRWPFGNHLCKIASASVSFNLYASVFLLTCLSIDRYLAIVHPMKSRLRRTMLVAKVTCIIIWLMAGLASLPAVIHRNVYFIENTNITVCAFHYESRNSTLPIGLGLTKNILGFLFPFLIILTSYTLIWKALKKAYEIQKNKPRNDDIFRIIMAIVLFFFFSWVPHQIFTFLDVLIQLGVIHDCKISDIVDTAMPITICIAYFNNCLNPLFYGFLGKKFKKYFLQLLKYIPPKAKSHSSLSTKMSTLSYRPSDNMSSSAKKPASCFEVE
T2 sequence (P35351 whole entry): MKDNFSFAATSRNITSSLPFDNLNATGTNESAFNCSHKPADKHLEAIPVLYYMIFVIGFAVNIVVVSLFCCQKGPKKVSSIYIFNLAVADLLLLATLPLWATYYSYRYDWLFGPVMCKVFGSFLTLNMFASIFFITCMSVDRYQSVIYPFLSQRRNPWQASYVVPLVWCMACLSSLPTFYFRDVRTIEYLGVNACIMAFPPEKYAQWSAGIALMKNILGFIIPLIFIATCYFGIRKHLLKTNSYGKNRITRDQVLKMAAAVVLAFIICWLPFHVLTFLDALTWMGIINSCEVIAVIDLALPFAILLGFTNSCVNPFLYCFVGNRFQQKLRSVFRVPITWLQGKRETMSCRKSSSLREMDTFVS

[6] = biological target: T1, Angiotensin II receptor (Rattus norvegicus); test: In vivo antagonist activity (ANG II like) expressed by blood pressure increase (mHg) produced by […] iv injection of compound in rats; type: functional, organism-based; procedure, shortened: as §1

Row | Activity [1] [%] | pA2 (Angiotensin II receptor) | Structure (SMILES) | Activity (Oryctolagus cuniculus) [%] | Activity [2] | ID50 (Rattus norvegicus [3]) | ID50 (Rattus norvegicus [4]) [ng min-1 rat-1] | pA2 (Rattus norvegicus [5]) | ID50 (ng min-1 rat-1) [6]
1 | 0.5 | – | CC[C@H](C)[C@H](NC(=O)[C@H](Cc1ccc(O)cc1)NC(=O)[C@@H](NC(=O)[C@H](CCCN=C(N)N)NC(=O)CNC)C(C)C)C(=O)N[C@@H](Cc1c[nH]cn1)C(=O)N1CCC[C@H]1C(=O)N[C@@H](C)C(=O)O | 0 | 15.1% and 10% | 7.92 ng min-1 rat-1 and 15 ng min-1 rat-1 | – | – | –
2 | – | – | CC[C@H](C)[C@H](NC(=O)[C@@H]1CSCN1C(=O)[C@H](Cc1c[nH]cn1)NC(=O)[C@@H](NC(=O)[C@H](Cc1ccc(O)cc1)NC(=O)[C@@H](NC(=O)[C@H](CCCN=C(N)N)NC(=O)CNC)C(C)C)[C@@H](C)CC)C(=O)O | – | – | – | 12.5 | 7.2 | –
3 | 0 | < 6 | CC[C@@H](C)[C@@H](NC(=O)[C@H](Cc1ccc(O)cc1)NC(=O)[C@H](C)N(C)C(=O)[C@H](CCCN=C(N)N)NC(=O)CNC)C(=O)N[C@@H](Cc1c[nH]cn1)C(=O)N1CCC[C@H]1C(=O)NC(Cc1ccccc1)C(=O)O (stereo in doubt) | – | 10% | – | – | – | 100
4 | 0 | 8.3 | CC[C@H](C)[C@H](NC(=O)[C@@H]1CCCN1C(=O)[C@H](Cc1c[nH]cn1)NC(=O)[C@@H](NC(=O)[C@H](Cc1ccc(O)cc1)NC(=O)[C@H](C)NC(=O)[C@H](CCCN=C(N)N)NC(=O)CNC)[C@@H](C)CC)C(=O)O (H-[Sar]RAYIHPI-OH) | – | 7.5% | – | – | – | 25
